The subject of one data set is SET-2 xenografts. Put plainly: Subcutaneous SET-2 model of megakaryoblastic leukemia. In kind it is in vivo, mouse. The conditions noted are these: d18. Summed up:
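Female SCID-beige mice (9 weeks; n=12 per group) were implanted s.c. with 5 × 10^6 SET-2 cells in Matrigel. From d33 post-implantation, they were dosed orally for 19 days (d0–d18), with separate doses at least 8 h apart. Tumor volume was measured by caliper as (w²×l)/2, and tumors were weighed at the end. Synergy was assessed by Clarke's CI, with <0 counted as synergy. Statistics used ANOVA/Dunnett.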

The next data set has as its system MOLM-13 s.c. xenografts. Put plainly: Subcutaneous MOLM-13 xenograft model. The format is in vivo, mouse. Conditions: for reduction in tumor weight: d7. Summed up:
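Female SCID mice (n=12 per group) were given 5 × 10^6 MOLM-13 cells s.c. with Matrigel. Treatment started on d11 and ran 8 days, all oral: 50 mg/kg pacritinib daily in the evenings and 75 mg/kg pracinostat every other day. On the last day, tumors were excised and weighed. Metastases to lungs, breast fat-pad and lymph nodes were counted. Statistics used ANOVA/Dunnett.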

Data set [1] is described as follows: Pharmacokinetic analysis of pracinostat and pacritinib in plasma. In kind it is in vivo, mouse. The conditions noted are these: d14 vs d1.
For another data set, the system named is MCP-1. Briefly: Plasma cytokine/chemokine analysis in SET-2 tumor-bearing mice. In kind it is in vivo, mouse. The conditions noted are these: d18. Summed up: (§1)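 Plasma came from female SCID-beige mice bearing s.c. SET-2 tumors (5 × 10^6 cells) that had been dosed orally with the test compounds in the efficacy study. It was collected on d18, 3 h post-dose. A Luminex 32-plex mouse cytokine/chemokine panel measured the analytes. Comparators were uninoculated naive mice and vehicle-treated tumor-bearing mice.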

In data set [2] the test system is IL-6, IP-10, KC and MIP-1α. Described as above. In kind it is in vivo, mouse. The method, boiled down:
as §1

The test system of the next data set is pSTAT5 in SET-2 tumors. Briefly: pSTAT5 levels in SET-2 tumors after chronic treatment. The format is in vivo, mouse. The conditions noted are these: end of study. Summed up:
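SET-2 s.c. tumors came from female SCID-beige mice dosed orally d0–d18. They were excised on the last treatment day, 3 h post-dose, and lysed. pSTAT5 was measured by western blot and compared with vehicle-treated animals.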

Data set [3] concerns pFLT3, FLT3 in MOLM-13 tumors. Put plainly: Western blot analysis of MOLM-13 tumors. The format is in vivo, mouse. Conditions: chronic treatment with pacritinib alone, d7. For orientation: Immunoblotting shows a protein as a band on a membrane.
Data set [4] can be described thus: Toxicokinetic studies in mice, single agent. In kind it is in vivo. The conditions noted are these: data not shown.
The test system of data set [5] is panel of 11 AML cell lines. Briefly: Cell proliferation assay. The format is cell-based. The conditions noted are these: Homo sapiens, 48 h, read-out: IC50 on cell proliferation. The method, boiled down:
(§2)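 Cells were seeded at a predetermined optimal density in log phase and rested 2 h before treatment. They were then exposed for 48 h to test compound in 9 serial-dilution steps from 10 μM to 1.5 nM, with 0.1% solvent. Viability was read by CellTiter-Glo luminescence. At least three independent experiments were run in triplicate, and IC50 came from curve fitting.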

The subject of the next data set is HL-60. Put plainly: Cell proliferation assay and in vitro synergy. The conditions noted are these: Homo sapiens, HL-60, 48 h, read-out: IC50 on cell proliferation. In kind it is cell-based. The method, boiled down:
as §2

The subject of data set [6] is pJAK2, JAK2, pSTAT5 and STAT5 in JAK2^V617F mutant cells (HEL92.1.7 and SET-2). Put plainly: Western blot of JAK-STAT signaling. Conditions: 125–500 nM for 24 h. In kind it is cell-based, human. Summed up: (§3)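 Cells were treated with test compound at 125–500 nM for 24 h, then lysed. Western blots of 25 μg total lysate were probed for pJAK2 (Y1007/1008), JAK2, pSTAT5 (Y694) and STAT5. JAK2V617F lines were compared with JAK2 wt lines.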

The subject of data set [7] is pJAK2, JAK2, pSTAT5 and STAT5 in JAK2 wt 32D cells. Briefly: Western blot of JAK-STAT signaling. The conditions noted are these: 125–500 nM for 24 h. The format is cell-based, murine. Summed up:
as §3

The subject of data set [8] is pJAK2, JAK2, pSTAT5 and STAT5 in JAK2 wt KARPAS 1106-P cells. Put plainly: Western blot of JAK-STAT signaling. The format is cell-based. Conditions: data not shown. Summed up:
as §3

The test system of data set [9] is pFLT3 (Y591) in MV4-11 cells (FLT3-ITD). Briefly: Western blot of FLT3 signaling. Conditions: 500 nM, 24 h. The format is cell-based, human. Summed up: (§4)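 Cells were treated with test compound at graded concentrations for 24 h, then lysed. Western blots loaded 50 μg total lysate for pFLT3 (Y591) and FLT3, and 25 μg for the other proteins. Other antibodies were pSTAT5 (Y694) and STAT5. FLT3-ITD lines were compared with wt-FLT3 RS4;11 cells.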

In data set [10] the test system is pFLT3 (Y591) in MOLM-13 cells (FLT3-ITD). Put plainly: Western blot of FLT3 signaling. The format is cell-based, human. The conditions noted are these: 500 nM, 24 h. The method, boiled down:
as §4

Data set [11] relates to pFLT3, FLT3 and pSTAT5 in RS4;11 cells (wt FLT3). Briefly: Western blot of FLT3 signaling. The format is cell-based, human. Conditions: RS4;11, 24 h, compared with FLT3-ITD cell lines. The method, boiled down:
as §4

The subject of the next data set is MV4-11 xenografts. Put plainly: Subcutaneous MV4-11 xenograft model. The format is in vivo, mouse. Summed up: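 Female BALB/c nude mice (8–10 weeks; n=10 per group) were implanted s.c. in the right flank with 1 × 10^7 MV4-11 cells in serum-free medium mixed 1:1 with Matrigel. From d9, they received 25 or 50 mg/kg per day by oral gavage (10 ml/kg) for 21 days. Tumor volume was measured by caliper as (w²×l)/2. Statistics used ANOVA/Bonferroni.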

For the next data set, the system named is HEL92.1.7 xenografts. Put plainly: Subcutaneous HEL92.1.7 xenograft model. In kind it is in vivo, mouse. Conditions: HEL92.1.7 model, 75 or 125 mg/kg every other day for 17 days. The method, boiled down:
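Female BALB/c nude mice (8–10 weeks; n=5 per group) were implanted s.c. in the right flank with 5 × 10^6 HEL92.1.7 cells in serum-free medium mixed 1:1 with Matrigel. From d18, they were dosed by oral gavage (10 ml/kg) at 75 or 125 mg/kg every other day for 17 days. Tumor volume was measured by caliper as (w²×l)/2.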

Data set [12] deals with HL-60 cells engrafted orthotopically. Put plainly: Orthotopic AML model. In kind it is in vivo, mouse. The method, boiled down:
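Female SCID mice (n=6 per group) received 1 × 10^7 HL-60 cells i.v. in 100 μl serum-free medium. From d30, once disease was established, they were dosed with 125 mg/kg test compound thrice weekly by oral gavage at 10 ml/kg. Paralysis symptoms were scored. Blood counts were taken from tail blood with a hematology analyzer and compared with age-matched uninoculated SCID mice. Statistics used ANOVA/Bonferroni.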

Setting [13] is: pacritinib 150 mg/kg twice daily.

`C1=C/COCc2cc(ccc2OCCN2CCCC2)Nc2nccc(n2)-c2cccc(c2)COC/1` [pacritinib]: in the data set with SET-2 xenografts (setting [13]), the “TGI (tumor volume)” value is on record as 61% and the “TGI on the basis of tumor weight” value is 47%. Moreover, in the data set with MOLM-13 s.c. xenografts (pacritinib 50 mg/kg daily), the “reduction in tumor weight” value is on record as 14.7%. Further, the “reduction of metastatic incidences” value in the data set on MOLM-13 s.c. xenografts (single-agent pacritinib) turned out to be 60%. For the same molecule, in [1] (pacritinib), the “increase in AUC after chronic dosing in combination” value is on record as “approximately four-fold” and the “increase in Cmax after chronic dosing in combination” value is listed as “approximately two-fold”. In addition, the “reduction of plasma MCP-1 levels” value in the data set on MCP-1 (pacritinib single agent) was determined as 10%. In data set [2] (single-agent pacritinib), the “plasma IL-6, IP-10, KC and MIP-1α” value is on record as “normalization”. For the same molecule, the “decrease of pSTAT5 levels in tumors” value with pSTAT5 in SET-2 tumors (pacritinib 150 mg/kg twice daily, 3 h post dose) is on record as “about 50%”. Also, in data set [3], the “total levels of FLT3 in tumors” value is reported as “increased expression total levels of FLT3 significantly”. Further, the “increase in exposure following repeated dosing” value in data set [4] is recorded as “two-fold”.

Turning to `CCCCc1nc2cc(/C=C/C(=O)NO)ccc2n1CCN(CC)CC` [pracinostat], the IC50 in [5] is 0.07 to 0.56 µM; in the data set on HL-60, 0.07 µM. Besides, the “pJAK2 (Y1007/08) and pSTAT5 (Y694) levels, total JAK2 and STAT5 protein” value in data set [6] was “decreased”. Moreover, the “pJAK2, JAK2, pSTAT5 and STAT5 protein levels” value in [7] and in data set [8] was “remained unaffected” in each case. Besides, the “pFLT3 (Y591) level” value in data set [9] and in data set [10] was “near-total ablation” in each case. Also, the “levels of pFLT3 and FLT3, and pSTAT5” value in data set [11] is reported as “reduced, but to a lesser extent”. The “Complete tumor regression at the end of the treatment” value in the data set on MV4-11 xenografts (50 mg/kg per day for 21 days) was 6 out of 10. For the same molecule, the “maximum body weight loss” value with MV4-11 xenografts (MV4-11 model, 25 or 50 mg/kg per day for 21 days) is recorded as 7%; in the data set on HEL92.1.7 xenografts, 4.7%. The numbers of platelets entry in data set [12] (125 mg/kg thrice weekly) is reported as “without significantly reducing”. For the same molecule, the “delay of the disease onset” value in [12] (125 mg/kg thrice weekly from d30) amounted to 17 days. Moreover, in data set [12] (125 mg/kg thrice weekly, d15 of the study), the “blood counts (white blood counts, lymphocyte counts)” value is recorded as “normalizing blood counts to the levels of disease-free mice”. The “reduction of death caused by progressive AML” value in [12] (125 mg/kg thrice weekly, study d24) amounted to 50%. In the data set on SET-2 xenografts (pracinostat 75 mg/kg q.o.d), the “TGI on the basis of tumor weight” value turned out to be 42.5%. For the same molecule, the “reduction in tumor weight” value in the data set with MOLM-13 s.c. xenografts (pracinostat 75 mg/kg q.o.d) worked out at 19.2%. Moreover, the “reduction of metastatic incidences” value in the data set on MOLM-13 s.c. xenografts (single-agent pracinostat) is on record as 50%. Besides, in [1] (pracinostat), the “pharmacokinetic parameters after 14 days of co-administration with pacritinib” value is listed as “similar”. Also, the “reduction of plasma MCP-1 levels” value with MCP-1 (pracinostat single agent) came out at 40%. For the same molecule, the “plasma IL-6, IP-10, KC and MIP-1α” value in [2] (single-agent pracinostat) is listed as “normalization”. Further, the “pSTAT5 levels in tumors compared with vehicle treated animals” value in the data set with pSTAT5 in SET-2 tumors (pracinostat 75 mg/kg every other day) was “increased pSTAT5 levels”.
